Active and inactive are the calls of the source. No cut-off for these calls is given here.
Columns and labels:
HL-60 [1] = test: The compound was tested in vitro for growth inhibition against HL-60(human promyelocytic leukemia) cell line in the presence of UVA(ultra violet A irradiated); assay type: functional, cell-based; settings: HL-60, light or radiation study
HeLa [2] = test: The compound was tested in vitro for growth inhibition against HeLa(human cervix adenocarcinoma) cell line in the presence of UVA(ultra violet A irradiated); assay type: functional, cell-based; settings: light or radiation study
In short: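 HeLa (F-12 with 10% heat-inactivated FCS) seeded 10^5/well for 24 h; medium changed to phenol red-free DMEM with test agent, 1 h later irradiated with UVA 0.793 J cm-2 at 365 nm; drug medium removed, cells kept 24 h in complete F-12; trypan blue viability; IC50 as 50% cell-number reduction versus control.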

HeLa [3] = test: The compound was tested in vitro for growth inhibition against HeLa(human cervix adenocarcinoma) cell line in the dark; assay type: functional, cell-based
Cavia porcellus [4] = species: Cavia porcellus; test: The compound was tested for photo antiproliferative activity and ability to induce erythema on guinea pig skin; --- = absent; assay type: functional, organism-based
In short: (§1)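 Depilated albino guinea pigs (outbred Dunkin-Hartley) given topical ethanol solution on skin, new compounds up to 50 μg cm-2, 5-MOP and 8-MOP at 10 μg cm-2; kept dark 45 min, then treated skin irradiated with 20 kJ m-2 UVA (lamps emitting over 90% at 365 nm); erythema scored after 48 h.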

HL-60 [5] = test: The compound was tested in vitro for growth inhibition against HL-60(human promyelocytic leukemia) cell line in the dark; assay type: functional, cell-based
Cavia porcellus [6] = test: The compound was tested for photo antiproliferative activity and ability to induce erythema on guinea pig skin; +++ = strong (without edema); assay type: functional, organism-based; in short: as §1
Cavia porcellus [7] = species: Cavia porcellus; test: The compound was tested for photo antiproliferative activity and ability to induce erythema on guinea pig skin; +-- = mild; assay type: functional, organism-based; in short: as §1

Question: With Cc1cc(=O)oc2c(O)c3oc4ccccc4c3cc12 as the compound, how does the IC50 (HL-60 [1]) read?
Answer: > 20 µM

Question: And the IC50 (HeLa [2])?
Answer: > 20 µM

Question: And the IC50 (HeLa [3])?
Answer: > 20 µM

Question: What about the Formation of erythema (Cavia porcellus [4]) of the same compound?
Answer: inactive

Question: And the IC50 (HL-60 [5])?
Answer: > 20 µM

Question: Which results are given for Cc1cc(=O)oc2c(O)c3oc4c(c3cc12)CCCC4?
Answer: IC50 (HL-60 [1]): > 20 µM; IC50 (HeLa [2]): > 20 µM; IC50 (HeLa [3]): > 20 µM; Formation of erythema (Cavia porcellus [4]): inactive; IC50 (HL-60 [5]): > 20 µM

Question: COc1c2oc(=O)cc(C)c2cc2c1oc1ccccc12 was tested. Which IC50 (HL-60 [1]) did it give?
Answer: 6.4 µM

Question: And the IC50 (HeLa [2])?
Answer: > 20 µM

Question: What about the IC50 (HeLa [3]) of the same compound?
Answer: > 20 µM

Question: What about the Formation of erythema (Cavia porcellus [4]) of the same compound?
Answer: inactive

Question: And the IC50 (HL-60 [5])?
Answer: > 20 µM

Question: What does the source list for COc1c2occc2cc2ccc(=O)oc12 [METHOXSALEN]?
Answer: IC50 (HL-60 [1]): 5.4 µM; IC50 (HeLa [2]): 10 µM; IC50 (HeLa [3]): > 20 µM; Formation of erythema (Cavia porcellus [6]): Active; IC50 (HL-60 [5]): > 20 µM

Question: Which results are given for COc1c2c(C)cc(=O)oc2cc2oc3ccccc3c12?
Answer: IC50 (HL-60 [1]): 4.5 µM; IC50 (HeLa [2]): > 20 µM; IC50 (HeLa [3]): > 20 µM; Formation of erythema (Cavia porcellus [4]): inactive; IC50 (HL-60 [5]): > 20 µM

Question: How did the IC50 (HL-60 [1]) turn out when Cc1cc(=O)oc2cc3oc4c(c3c(OCCCN(C)C)c12)CCCC4 was run?
Answer: 3.4 µM

Question: And the IC50 (HeLa [2])?
Answer: 3.7 µM

Question: And the Formation of erythema (Cavia porcellus [7])?
Answer: +--

Question: And the IC50 (HeLa [3])?
Answer: > 20 µM

Question: And the IC50 (HL-60 [5])?
Answer: 13.8 µM

Question: Which IC50 (HL-60 [1]) does the source give for Cc1cc(=O)oc2cc3oc4c(c3c(O)c12)CCCC4 here?
Answer: 7.3 µM

Question: What about the IC50 (HeLa [2]) of the same compound?
Answer: > 20 µM

Question: What about the IC50 (HeLa [3]) of the same compound?
Answer: > 20 µM

Question: And the Formation of erythema (Cavia porcellus [4])?
Answer: inactive

Question: What about the IC50 (HL-60 [5]) of the same compound?
Answer: > 20 µM

Question: What does the source list for Cc1cc(=O)oc2c(OCCCN(C)C)c3oc4ccccc4c3cc12?
Answer: IC50 (HL-60 [1]): 0.6 µM; IC50 (HeLa [2]): 0.08 µM; IC50 (HeLa [3]): 9.6 µM; Formation of erythema (Cavia porcellus [4]): inactive; IC50 (HL-60 [5]): 4.2 µM

Question: Which results are given for COc1c2c(C)cc(=O)oc2cc2oc3c(c12)CCCC3?
Answer: IC50 (HL-60 [1]): 4.9 µM; IC50 (HeLa [2]): 4.6 µM; IC50 (HeLa [3]): > 20 µM; Formation of erythema (Cavia porcellus [4]): inactive; IC50 (HL-60 [5]): > 20 µM

Question: Which IC50 (HL-60 [1]) does the source give for Cc1cc(=O)oc2cc3oc4ccccc4c3c(OCCCN(C)C)c12 here?
Answer: 0.73 µM

Question: And the IC50 (HeLa [2])?
Answer: 2.8 µM

Question: And the IC50 (HeLa [3])?
Answer: > 20 µM

Question: What about the Formation of erythema (Cavia porcellus [4]) of the same compound?
Answer: inactive

Question: And the IC50 (HL-60 [5])?
Answer: 9.2 µM

Question: Which results are given for Cc1cc(=O)oc2c(OCCCN(C)C)c3oc4c(c3cc12)CCCC4?
Answer: IC50 (HL-60 [1]): 0.6 µM; IC50 (HeLa [2]): 1.2 µM; IC50 (HeLa [3]): > 20 µM; Formation of erythema (Cavia porcellus [6]): strong (without edema); IC50 (HL-60 [5]): 12.4 µM

Question: How did the IC50 (HL-60 [1]) turn out when COc1c2ccoc2cc2oc(=O)ccc12 [BERGAPTEN] was run?
Answer: 3.35 µM

Question: What about the IC50 (HeLa [2]) of the same compound?
Answer: 16.3 µM

Question: What about the IC50 (HeLa [3]) of the same compound?
Answer: > 20 µM

Question: And the Formation of erythema (Cavia porcellus [6])?
Answer: Active

Question: And the IC50 (HL-60 [5])?
Answer: > 20 µM

Question: With COc1c2oc(=O)cc(C)c2cc2c3c(oc12)CCCC3 as the compound, how does the IC50 (HL-60 [1]) read?
Answer: 3.5 µM

Question: And the IC50 (HeLa [2])?
Answer: > 20 µM

Question: What about the IC50 (HeLa [3]) of the same compound?
Answer: > 20 µM

Question: And the Formation of erythema (Cavia porcellus [4])?
Answer: inactive

Question: What about the IC50 (HL-60 [5]) of the same compound?
Answer: > 20 µM

Question: Cc1cc(=O)oc2cc3oc4ccccc4c3c(O)c12 was tested. Which IC50 (HL-60 [1]) did it give?
Answer: > 20 µM

Question: And the IC50 (HeLa [2])?
Answer: > 20 µM

Question: And the IC50 (HeLa [3])?
Answer: > 20 µM

Question: What about the Formation of erythema (Cavia porcellus [4]) of the same compound?
Answer: inactive

Question: What about the IC50 (HL-60 [5]) of the same compound?
Answer: > 20 µM

— ChEMBL document CHEMBL1132689, “New tetracyclic analogues of photochemotherapeutic drugs 5-MOP and 8-MOP: synthesis, DNA interaction, and antiproliferative activity” (J Med Chem, 1999)
